Data reported in ChEMBL document CHEMBL1124792, “Synthesis and structure-activity relationships of 5-substituted 6,8-difluoroquinolones, including sparfloxacin, a new quinolone antibacterial agent with improved potency” (1990).
In brackets after ≈: the same amount, converted by molar mass.

Columns and labels:
Type in all cases: functional
Staphylococcus aureus [1] = test: In vitro antibacterial activity against Staphylococcus aureus 209P JC-1
How it was run: (§1)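 Two-fold agar dilution MIC on Mueller-Hinton agar (pH 7.4), following the Japan Society of Chemotherapy MIC Committee method. Inoculum was about 10⁶ CFU, and growth was read after 20 h at 37 °C. MIC is reported in µg/mL.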

Escherichia coli [2] = test: In vitro antibacterial activity against Escherichia coli NIHJ JC-2; how it was run: as §1
Pseudomonas aeruginosa [3] = test: In vitro antibacterial activity against Pseudomonas aeruginosa 12; how it was run: as §1
Enterobacter cloacae = test: In vitro antibacterial activity against Enterobacter cloacae 963
Enterococcus faecalis = test: In vitro antibacterial activity against Streptococcus faecalis 2473; how it was run: as §1
Streptococcus pyogenes = test: In vitro antibacterial activity against Streptococcus pyogenes A65; how it was run: as §1
Moraxella bovis = test: In vitro antibacterial activity against glucose nonfermenter Moraxella bovis P-7101; how it was run: as §1
Serratia marcescens = test: In vitro antibacterial activity against Serratia marcescens S-9
How it was run: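 MIC (µg/mL) by 2-fold agar dilution on Mueller-Hinton agar (pH 7.4), following the Japan Society of Chemotherapy MIC Committee method. Inoculum of about 10⁶ CFU. Growth was read after 20 h at 37 °C.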

Pseudomonas aeruginosa [4] = test: In vitro antibacterial activity against Pseudomonas aeruginosa IFO 3445; how it was run: as §1
Mus musculus [5] = organism: Mus musculus; test: Oral efficacy against Streptococcus pyogenes A65 on Systemic Infections in Mice
How it was run: (§2)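 Groups of at least 10 male Std-ddY mice (20 ± 2 g) were infected ip, with S. pyogenes A65 at 3×10^7 cells or P. aeruginosa 12 at 4×10^3 cells. Compounds were suspended in 0.2% sodium carboxymethylcellulose and given orally at 0 and 6 h postinfection. The result is reported as ED50 in mg/kg.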

Escherichia coli [6] = test: In vitro antibacterial activity against Escherichia coli P-5101; how it was run: as §1
Mus musculus [7] = organism: Mus musculus; test: Oral efficacy against Pseudomonas aeruginosa 12 on Systemic Infections in Mice; how it was run: as §2
Klebsiella pneumoniae = test: In vitro antibacterial activity against Klebsiella pneumoniae 13; how it was run: as §1
Staphylococcus aureus [8] = test: In vitro antibacterial activity against Staphylococcus aureus 50774; how it was run: as §1
[9] = system: Staphylococcus epidermidis; test: In vitro antibacterial activity against Streptococcus epidermis 8; how it was run: as §1

MIC (Staphylococcus aureus [1]) [µg/mL]	MIC (Escherichia coli [2]) [µg/mL]	MIC (Pseudomonas aeruginosa [3]) [µg/mL]	SMILES	other results
0.78 (≈ 1.99 µM)	0.39 (≈ 0.994 µM)	3.13 (≈ 7.98 µM)	C[C@@H]1CN(c2c(F)c(N)c3c(=O)c(C(=O)O)cn(C4CC4)c3c2F)[C@@H](C)CN1	–
0.05 (≈ 0.132 µM)	0.0125 (≈ 0.033 µM)	0.2 (≈ 0.529 µM)	C[C@@H]1CN(c2c(F)c(N)c3c(=O)c(C(=O)O)cn(C4CC4)c3c2F)CCN1	–
0.2 (≈ 0.503 µM)	0.025 (≈ 0.0628 µM)	0.78 (≈ 1.96 µM)	CN1CCN(c2c(F)c(Cl)c3c(=O)c(C(=O)O)cn(C4CC4)c3c2F)CC1	–
0.39 (≈ 1.03 µM)	0.1 (≈ 0.265 µM)	0.39 (≈ 1.03 µM)	C[C@@H]1CN(c2c(F)cc3c(=O)c(C(=O)O)cn(C4CC4)c3c2F)C[C@H](C)N1	MIC (Enterobacter cloacae): 0.05 µg/mL (≈ 0.132 µM); MIC (Enterococcus faecalis): 1.56 µg/mL (≈ 4.13 µM); MIC (Streptococcus pyogenes): 0.39 µg/mL (≈ 1.03 µM); MIC (Moraxella bovis): 0.78 µg/mL (≈ 2.07 µM); MIC (Serratia marcescens): 0.2 µg/mL (≈ 0.53 µM); MIC (Pseudomonas aeruginosa [4]): 0.39 µg/mL (≈ 1.03 µM); ED50 (Mus musculus [5]): 8.64 mg/kg; MIC (Escherichia coli [6]): 0.0063 µg/mL (≈ 0.0167 µM); ED50 (Mus musculus [7]): 1.41 mg/kg; MIC (Klebsiella pneumoniae): 0.05 µg/mL (≈ 0.132 µM)
0.05 (≈ 0.127 µM)	0.025 (≈ 0.0637 µM)	0.78 (≈ 1.99 µM)	CC1(C)CN(c2c(F)c(N)c3c(=O)c(C(=O)O)cn(C4CC4)c3c2F)CCN1	–
0.05 (≈ 0.127 µM)	0.0063 (≈ 0.0161 µM)	0.39 (≈ 0.994 µM)	CC1CN(c2c(F)c(N)c3c(=O)c(C(=O)O)cn(C4CC4)c3c2F)CCN1C (configuration not stated)	–
0.05 (≈ 0.119 µM)	0.1 (≈ 0.237 µM)	1.56 (≈ 3.7 µM)	CN(C)CC1CN(c2c(F)c(N)c3c(=O)c(C(=O)O)cn(C4CC4)c3c2F)CCN1 (configuration not stated)	–
0.2 (≈ 0.508 µM)	0.025 (≈ 0.0636 µM)	0.78 (≈ 1.98 µM)	C[C@@H]1CN(c2c(F)c(O)c3c(=O)c(C(=O)O)cn(C4CC4)c3c2F)C[C@H](C)N1	–
0.2 (≈ 0.486 µM)	0.025 (≈ 0.0607 µM)	0.78 (≈ 1.89 µM)	C[C@@H]1CN(c2c(F)c(Cl)c3c(=O)c(C(=O)O)cn(C4CC4)c3c2F)C[C@H](C)N1	–
0.025 (≈ 0.0637 µM)	0.0125 (≈ 0.0319 µM)	0.78 (≈ 1.99 µM)	C[C@@H]1NCCN(c2c(F)c(N)c3c(=O)c(C(=O)O)cn(C4CC4)c3c2F)[C@@H]1C (relative stereo)	–
0.39 (≈ 0.986 µM)	0.05 (≈ 0.126 µM)	1.56 (≈ 3.95 µM)	C[C@@H]1CN(c2c(F)c(F)c3c(=O)c(C(=O)O)cn(C4CC4)c3c2F)C[C@H](C)N1 [ORBIFLOXACIN]	–

The remaining lines, values behind:

SMILES	MIC (Staphylococcus aureus [1]) [µg/mL]	MIC (Escherichia coli [2]) [µg/mL]	MIC (Pseudomonas aeruginosa [3]) [µg/mL]	other results
O=C(O)c1cn(C2CC2)c2c(F)c(N3CCNCC3)c(F)c(O)c2c1=O	0.2 (≈ 0.547 µM)	0.025 (≈ 0.0684 µM)	0.39 (≈ 1.07 µM)	–
CN1CCN(c2c(F)c(F)c3c(=O)c(C(=O)O)cn(C4CC4)c3c2F)CC1	0.39 (≈ 1.02 µM)	0.05 (≈ 0.131 µM)	0.78 (≈ 2.05 µM)	–
CSc1c(F)c(N2CCN(C)CC2)c(F)c2c1c(=O)c(C(=O)O)cn2C1CC1	3.13 (≈ 7.64 µM)	0.2 (≈ 0.488 µM)	12.5 (≈ 30.5 µM)	–
CN(C)CCNc1c(F)c(N2CCN(C)CC2)c(F)c2c1c(=O)c(C(=O)O)cn2C1CC1	6.25 (≈ 13.9 µM)	0.05 (≈ 0.111 µM)	0.78 (≈ 1.74 µM)	–
O=C(O)c1cn(C2CC2)c2c(F)c(N3CCNCC3)c(F)c(Cl)c2c1=O	0.1 (≈ 0.261 µM)	0.0125 (≈ 0.0326 µM)	0.39 (≈ 1.02 µM)	–
CN1CCN(c2c(F)c(OCc3ccccc3)c3c(=O)c(C(=O)O)cn(C4CC4)c3c2F)CC1	6.25 (≈ 13.3 µM)	1.56 (≈ 3.32 µM)	6.25 (≈ 13.3 µM)	–
CN1CCN(c2c(F)c(N(C)C)c3c(=O)c(C(=O)O)cn(C4CC4)c3c2F)CC1	25 (≈ 61.5 µM)	3.13 (≈ 7.7 µM)	50 (≈ 123 µM)	–
CN1CCN(c2c(F)c(S)c3c(=O)c(C(=O)O)cn(C4CC4)c3c2F)CC1	3.13 (≈ 7.92 µM)	0.39 (≈ 0.986 µM)	12.5 (≈ 31.6 µM)	–
CN1CCN(c2c(F)c(NCc3ccccc3)c3c(=O)c(C(=O)O)cn(C4CC4)c3c2F)CC1	0.78 (≈ 1.66 µM)	0.78 (≈ 1.66 µM)	3.13 (≈ 6.68 µM)	–
CNc1c(F)c(N2CCN(C)CC2)c(F)c2c1c(=O)c(C(=O)O)cn2C1CC1	0.78 (≈ 1.99 µM)	0.1 (≈ 0.255 µM)	1.56 (≈ 3.98 µM)	–
CN1CCN(c2c(F)c(NCCO)c3c(=O)c(C(=O)O)cn(C4CC4)c3c2F)CC1	0.39 (≈ 0.923 µM)	0.05 (≈ 0.118 µM)	0.78 (≈ 1.85 µM)	–
CN1CCN(c2c(F)c(O)c3c(=O)c(C(=O)O)cn(C4CC4)c3c2F)CC1	0.2 (≈ 0.527 µM)	0.05 (≈ 0.132 µM)	0.78 (≈ 2.06 µM)	–
COc1ccc(CSc2c(F)c(N3CCN(C)CC3)c(F)c3c2c(=O)c(C(=O)O)cn3C2CC2)cc1	100 (≈ 194 µM)	12.5 (≈ 24.2 µM)	> 100	–
COc1c(F)c(N2CCN(C)CC2)c(F)c2c1c(=O)c(C(=O)O)cn2C1CC1	25 (≈ 63.6 µM)	0.2 (≈ 0.508 µM)	12.5 (≈ 31.8 µM)	–
CN1CCN(c2c(F)c(Br)c3c(=O)c(C(=O)O)cn(C4CC4)c3c2F)CC1	0.39 (≈ 0.882 µM)	0.05 (≈ 0.113 µM)	0.78 (≈ 1.76 µM)	–
Nc1c(F)c(N2CCNC(CO)C2)c(F)c2c1c(=O)c(C(=O)O)cn2C1CC1 (configuration not stated)	0.05 (≈ 0.127 µM)	0.025 (≈ 0.0634 µM)	0.2 (≈ 0.507 µM)	–
CC1CNCCN1c1c(F)c(N)c2c(=O)c(C(=O)O)cn(C3CC3)c2c1F (configuration not stated)	0.2 (≈ 0.529 µM)	0.05 (≈ 0.132 µM)	0.78 (≈ 2.06 µM)	–
CN1CCN(c2c(F)c(-n3cccc3)c3c(=O)c(C(=O)O)cn(C4CC4)c3c2F)CC1	3.13 (≈ 7.31 µM)	0.39 (≈ 0.91 µM)	12.5 (≈ 29.2 µM)	–
O=C(O)c1cn(C2CC2)c2cc(N3CCNCC3)c(F)cc2c1=O [CIPROFLOXACIN]	0.1 (≈ 0.302 µM)	–	–	MIC (Enterococcus faecalis): 1.56 µg/mL (≈ 4.71 µM); MIC (Streptococcus pyogenes): 0.2 µg/mL (≈ 0.604 µM); MIC (Staphylococcus aureus [8]): 0.2 µg/mL (≈ 0.604 µM); MIC (Moraxella bovis): 3.13 µg/mL (≈ 9.45 µM); MIC (Serratia marcescens): 0.05 µg/mL (≈ 0.151 µM); MIC (Pseudomonas aeruginosa [4]): 0.2 µg/mL (≈ 0.604 µM); ED50 (Mus musculus [5]): 23.9 mg/kg; MIC (Escherichia coli [6]): 0.0063 µg/mL (≈ 0.019 µM); MIC [9]: 0.1 µg/mL (≈ 0.302 µM); ED50 (Mus musculus [7]): 2.78 mg/kg; MIC (Klebsiella pneumoniae): 0.025 µg/mL (≈ 0.0754 µM)
CC1COc2c(N3CCN(C)CC3)c(F)cc3c(=O)c(C(=O)O)cn1c23 (configuration not stated) [OFLOXACIN]	0.78 (≈ 2.16 µM)	–	–	MIC (Enterobacter cloacae): 0.1 µg/mL (≈ 0.277 µM); MIC (Enterococcus faecalis): 1.56 µg/mL (≈ 4.32 µM); MIC (Streptococcus pyogenes): 0.39 µg/mL (≈ 1.08 µM); MIC (Staphylococcus aureus [8]): 0.2 µg/mL (≈ 0.553 µM); MIC (Moraxella bovis): 1.56 µg/mL (≈ 4.32 µM); MIC (Serratia marcescens): 0.2 µg/mL (≈ 0.553 µM); MIC (Pseudomonas aeruginosa [4]): 1.56 µg/mL (≈ 4.32 µM); ED50 (Mus musculus [5]): 10.8 mg/kg; MIC (Escherichia coli [6]): 0.05 µg/mL (≈ 0.138 µM); MIC [9]: 0.2 µg/mL (≈ 0.553 µM); ED50 (Mus musculus [7]): 6.62 mg/kg; MIC (Klebsiella pneumoniae): 0.1 µg/mL (≈ 0.277 µM)
